In ChEMBL document CHEMBL3352149, “Promiscuity and selectivity in covalent enzyme inhibition: a systematic study of electrophilic fragments” (J Med Chem, 2014):
pEC50: −log10 of the molar value. The source made the active and inactive calls. The calls are words filed in the database; no cut-off is given here.

Key:
Escherichia coli [1] = experiment: Inhibition of Escherichia coli MetAP at 25 uM after 20 mins by HPLC analysis
Outline: (§1)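 Endpoint assay. Enzyme (50 nM) was preincubated with 25 μM compound for 20 min at 37 °C in 50 mM Tris pH 7.5, 100 mM NaCl, 100 μM CoCl2, 0.075% BSA. MGMM substrate (400 μM) was then added for 15 min (human MetAP-1) or 20 min (E. coli MetAP). Reactions were stopped with TFA. GMM product was quantified by RP-HPLC, UV 214 nm. Triplicate.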

[2] = target: Methionine aminopeptidase 1 (Homo sapiens) (UniProt P53582); experiment: Inhibition of human MetAP at 25 uM after 20 mins by HPLC analysis; outline: as §1
Escherichia coli [3] = experiment: Inhibition of wild-type Escherichia coli MurA compound preincubated for 10 mins before substrate addition at 25 uM measured after 15 mins by LC-MS method
Escherichia coli [4] = experiment: Inhibition of wild-type Escherichia coli MurB compound preincubated for 10 mins before substrate addition at 25 uM measured after 15 mins by LC-MS method
Outline: (§2)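 E. coli wild-type enzyme (4 nM) was preincubated with 25 μM compound for 10 min at 37 °C. Enzymatically generated nucleotide-sugar substrate (~200 μM) plus ATP (~200 μM), or NADPH 200 μM for MurB, was added for 10 min. Reactions were started with amino-acid cosubstrate (MurC–F) or EP-UNAG (MurB), run 15 min at 37 °C, and quenched with formic acid. Product was measured by negative-ESI LC-MS EIC peak area. MgCl2: MurC 10, MurD/E 2, MurF 5 mM; MurB had 5 mM KCl. All in 50 mM NH4HCO3, 0.07% BSA, 1% DMSO; triplicate.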

Escherichia coli [5] = experiment: Inhibition of wild-type Escherichia coli MurC compound preincubated for 10 mins before substrate addition at 25 uM measured after 15 mins by LC-MS method; outline: as §2
Escherichia coli [6] = experiment: Inhibition of wild-type Escherichia coli MurD compound preincubated for 10 mins before substrate addition at 25 uM measured after 15 mins by LC-MS method; outline: as §2
Escherichia coli [7] = experiment: Inhibition of wild-type Escherichia coli MurE compound preincubated for 10 mins before substrate addition at 25 uM measured after 15 mins by LC-MS method; outline: as §2
Escherichia coli [8] = experiment: Inhibition of wild-type Escherichia coli MurF compound preincubated for 10 mins before substrate addition at 25 uM measured after 15 mins by LC-MS method; outline: as §2
Escherichia coli [9] = experiment: Induction of covalent MurA enzyme adduct formation preincubated with UNAG substrate for 10 mins compound treated at 300 uM after 1 hr by ESI-MS analysis
Outline: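 E. coli MurA (25 μM) preincubated with UNAG 300 μM for 10 min at 37 °C, then test compound added at 300 μM. Incubation ran 60 min at 37 °C in 50 mM NH₄HCO₃, pH 7.9. Samples were spin-desalted on Sephadex G-25, then analysed by flow-injection positive-mode ESI-MS for enzyme adducts. Untreated enzyme served as control.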

Escherichia coli [10] = experiment: Induction of covalent MurE enzyme adduct formation preincubated with UNAG substrate for 10 mins compound treated at 300 uM after 1 hr by ESI-MS analysis
Escherichia coli [11] = experiment: Induction of covalent MetAP enzyme adduct formation at 300 uM after 1 hr by ESI-MS analysis
Outline: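 E. coli MetAP (25 μM) was incubated with 300 μM compound for 60 min at 37 °C in 50 mM NH4HCO3, pH 7.9, with 200 μM CoCl2. Untreated enzyme served as control. Samples were spin-desalted on Sephadex G-25 and analysed by flow-injection ESI-MS in positive mode (isocratic water/acetonitrile 95/5 with 0.1% formic acid), looking for covalent adducts.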

HeLa = experiment: Cytotoxicity against human HeLa cells assessed as reduction in cell viability after 24 hrs by CellTiter-Blue assay; assay type: cell-based
Outline: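 HeLa cells seeded in triplicate at 5×10^3 cells/well and grown 24 h at 37 °C/5% CO2. Compounds at varying concentrations were added as a 2x stock in phenol-red-free DMEM with FBS, penicillin/streptomycin, sodium pyruvate and L-glutamine, then left 24 h. Medium was replaced with CellTiter-Blue medium for 3 h. A570/A610 was read after background subtraction, as % of untreated controls; EC50 derived.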

[12] = target: Genome polyprotein (dengue virus type 2) (UniProt P12823); experiment: Inhibition of Dengue virus serotype 2 NS2B-NS3 protease at 50 uM
[13] = target: Genome polyprotein (West Nile virus) (UniProt P06935); experiment: Inhibition of West Nile virus NS2B-NS3 protease at 50 uM
Prothrombin (Bos taurus) = Prothrombin (Bos taurus) (UniProt P00735); experiment: Inhibition of Bovine thrombin using Boc-Val-Pro-Arg-AMC as substrate compound preincubated at 25 uM for 15 mins by fluorescence assay
Outline: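 Bovine thrombin (final 10 nM) was preincubated 15 min with 25 μM compound in 50 mM Tris-HCl pH 7.5, 150 mM NaCl, 0.05% Tween 20. The reaction was started with Boc-Val-Pro-Arg-AMC (50 μM final). Fluorescence (ex 355/em 460 nm) was monitored continuously for 10 min; activity taken as slope (RFU/s). Triplicate.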

[14] = GSH reactivity of the compound assessed as adducts formation by RP-HPLC analysis
Outline: (§3)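 Fresh aqueous glutathione (10 mM solution) was added to 50 mM Tris-maleate buffer, pH 7.5. The reaction was started with compound from 10 mM DMSO stock (final 250 μM). Mixtures were followed by reversed-phase HPLC on an ODS column with a gradient to 100% B; rate constants are given in l·mol⁻¹·s⁻¹.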

Escherichia coli [15] = experiment: Induction of covalent MurB enzyme adduct formation preincubated with UNAG substrate for 10 mins compound treated at 300 uM after 1 hr by ESI-MS analysis
[16] = GSH reactivity of the compound assessed as half life by RP-HPLC analysis
[17] = GSH reactivity of the compound assessed as adducts formation meaured over 3 hrs by RP-HPLC analysis; outline: as §3

Chain of Genome polyprotein (West Nile virus) (P06935 whole entry): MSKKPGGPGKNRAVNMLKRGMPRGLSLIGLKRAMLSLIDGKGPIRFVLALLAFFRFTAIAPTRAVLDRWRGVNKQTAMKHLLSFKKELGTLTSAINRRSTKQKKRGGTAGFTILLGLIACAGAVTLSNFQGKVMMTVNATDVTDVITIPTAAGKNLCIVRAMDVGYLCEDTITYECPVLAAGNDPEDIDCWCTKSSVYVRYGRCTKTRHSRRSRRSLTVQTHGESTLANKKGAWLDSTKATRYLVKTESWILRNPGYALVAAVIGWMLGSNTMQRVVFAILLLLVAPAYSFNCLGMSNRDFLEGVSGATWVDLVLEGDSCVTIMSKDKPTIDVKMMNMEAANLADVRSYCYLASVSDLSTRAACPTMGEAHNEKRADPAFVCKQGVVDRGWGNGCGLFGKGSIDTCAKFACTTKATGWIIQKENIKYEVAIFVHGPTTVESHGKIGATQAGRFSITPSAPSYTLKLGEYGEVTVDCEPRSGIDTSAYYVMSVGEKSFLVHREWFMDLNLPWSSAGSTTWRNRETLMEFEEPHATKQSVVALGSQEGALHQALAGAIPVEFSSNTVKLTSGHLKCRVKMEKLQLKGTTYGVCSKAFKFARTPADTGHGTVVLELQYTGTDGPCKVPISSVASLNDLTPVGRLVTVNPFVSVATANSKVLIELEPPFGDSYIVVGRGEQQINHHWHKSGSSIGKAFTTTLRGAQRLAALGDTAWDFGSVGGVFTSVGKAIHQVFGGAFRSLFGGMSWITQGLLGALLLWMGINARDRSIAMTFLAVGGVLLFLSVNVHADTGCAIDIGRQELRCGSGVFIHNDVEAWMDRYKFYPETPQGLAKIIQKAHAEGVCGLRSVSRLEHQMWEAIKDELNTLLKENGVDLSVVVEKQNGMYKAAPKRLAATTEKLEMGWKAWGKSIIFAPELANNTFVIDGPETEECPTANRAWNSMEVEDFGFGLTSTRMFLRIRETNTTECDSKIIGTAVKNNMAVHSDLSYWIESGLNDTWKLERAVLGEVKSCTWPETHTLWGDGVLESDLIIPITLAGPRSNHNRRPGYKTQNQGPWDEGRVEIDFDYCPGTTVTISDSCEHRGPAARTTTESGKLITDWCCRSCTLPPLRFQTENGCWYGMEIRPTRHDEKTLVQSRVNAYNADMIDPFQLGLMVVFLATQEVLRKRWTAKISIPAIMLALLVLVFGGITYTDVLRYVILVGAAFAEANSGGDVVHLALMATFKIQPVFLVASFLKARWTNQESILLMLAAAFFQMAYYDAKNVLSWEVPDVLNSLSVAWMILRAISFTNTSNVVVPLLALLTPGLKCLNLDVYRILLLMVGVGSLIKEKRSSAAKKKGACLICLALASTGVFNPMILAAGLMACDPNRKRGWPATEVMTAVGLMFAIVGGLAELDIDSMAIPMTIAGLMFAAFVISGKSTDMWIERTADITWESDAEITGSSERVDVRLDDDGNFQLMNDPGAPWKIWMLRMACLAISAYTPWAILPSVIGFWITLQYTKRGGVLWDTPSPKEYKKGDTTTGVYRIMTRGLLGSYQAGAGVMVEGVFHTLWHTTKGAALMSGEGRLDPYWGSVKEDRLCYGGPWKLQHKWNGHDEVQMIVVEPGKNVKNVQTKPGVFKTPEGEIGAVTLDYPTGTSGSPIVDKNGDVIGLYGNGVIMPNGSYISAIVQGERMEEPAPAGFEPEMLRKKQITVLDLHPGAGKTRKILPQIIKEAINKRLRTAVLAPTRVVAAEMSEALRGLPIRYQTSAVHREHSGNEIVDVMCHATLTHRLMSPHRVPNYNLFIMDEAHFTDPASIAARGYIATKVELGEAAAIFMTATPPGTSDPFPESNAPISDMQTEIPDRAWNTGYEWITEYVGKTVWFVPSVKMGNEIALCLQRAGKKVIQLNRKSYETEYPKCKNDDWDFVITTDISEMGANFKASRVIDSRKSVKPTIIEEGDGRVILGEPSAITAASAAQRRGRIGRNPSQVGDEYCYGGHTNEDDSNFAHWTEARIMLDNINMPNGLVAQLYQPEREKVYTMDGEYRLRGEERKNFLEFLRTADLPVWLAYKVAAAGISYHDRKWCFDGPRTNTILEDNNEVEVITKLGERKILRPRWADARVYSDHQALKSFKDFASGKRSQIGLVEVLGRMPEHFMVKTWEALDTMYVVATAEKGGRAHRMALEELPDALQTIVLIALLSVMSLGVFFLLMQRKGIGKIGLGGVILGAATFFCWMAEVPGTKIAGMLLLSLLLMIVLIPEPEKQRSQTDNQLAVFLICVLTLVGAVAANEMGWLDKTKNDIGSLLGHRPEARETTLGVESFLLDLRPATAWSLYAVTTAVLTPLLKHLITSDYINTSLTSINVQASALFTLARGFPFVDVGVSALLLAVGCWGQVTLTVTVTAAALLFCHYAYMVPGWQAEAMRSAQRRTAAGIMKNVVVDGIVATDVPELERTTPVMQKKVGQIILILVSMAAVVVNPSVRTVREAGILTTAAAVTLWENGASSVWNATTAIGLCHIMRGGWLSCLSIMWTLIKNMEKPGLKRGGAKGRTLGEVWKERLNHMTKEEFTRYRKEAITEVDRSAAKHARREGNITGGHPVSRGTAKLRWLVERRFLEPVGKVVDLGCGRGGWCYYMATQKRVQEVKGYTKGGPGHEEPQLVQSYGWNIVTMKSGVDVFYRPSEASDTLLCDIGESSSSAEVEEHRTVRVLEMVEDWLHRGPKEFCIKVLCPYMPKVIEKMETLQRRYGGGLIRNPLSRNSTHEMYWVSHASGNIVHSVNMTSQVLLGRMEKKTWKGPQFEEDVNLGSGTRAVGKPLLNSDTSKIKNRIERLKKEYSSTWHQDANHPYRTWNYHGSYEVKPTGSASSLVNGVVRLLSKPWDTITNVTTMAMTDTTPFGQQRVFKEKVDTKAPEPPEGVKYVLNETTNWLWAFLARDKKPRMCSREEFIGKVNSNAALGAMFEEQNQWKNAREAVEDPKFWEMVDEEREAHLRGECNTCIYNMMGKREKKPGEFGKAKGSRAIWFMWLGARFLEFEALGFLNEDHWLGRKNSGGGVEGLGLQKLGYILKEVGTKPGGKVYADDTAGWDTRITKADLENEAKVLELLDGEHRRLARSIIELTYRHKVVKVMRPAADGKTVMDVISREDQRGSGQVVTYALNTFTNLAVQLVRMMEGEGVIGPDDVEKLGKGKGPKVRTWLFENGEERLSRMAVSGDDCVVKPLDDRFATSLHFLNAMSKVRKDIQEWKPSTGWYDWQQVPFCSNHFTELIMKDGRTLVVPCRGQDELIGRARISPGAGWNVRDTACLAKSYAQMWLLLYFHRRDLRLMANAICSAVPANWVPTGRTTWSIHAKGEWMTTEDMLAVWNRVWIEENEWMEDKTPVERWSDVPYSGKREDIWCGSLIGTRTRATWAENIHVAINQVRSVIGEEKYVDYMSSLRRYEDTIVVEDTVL

With C[S+](C)CC(=O)Nc1ccccc1 as the compound, how does the inhibition (Escherichia coli [1]) read?
Its inhibition is < 15%.

What about the inhibition [2] of the same compound?
Its inhibition is < 15%.

And the inhibition (Escherichia coli [3])?
The inhibition was < 15%.

What about the inhibition (Escherichia coli [4]) of the same compound?
The inhibition was < 15%.

What about the inhibition (Escherichia coli [5]) of the same compound?
The inhibition was < 15%.

And the inhibition (Escherichia coli [6])?
Its inhibition is < 15%.

And the inhibition (Escherichia coli [7])?
Its inhibition is 32%.

And the inhibition (Escherichia coli [8])?
The inhibition was < 15%.

And the Activity (Escherichia coli [9])?
The Activity was “inactive”.

And the Activity (Escherichia coli [10])?
The Activity was < 0.1 L/mol/s.

What about the Activity (Escherichia coli [11]) of the same compound?
The Activity was < 0.1 L/mol/s.

And the pEC50 (HeLa)?
Its pEC50 is < 4.00.

What about the inhibition [12] of the same compound?
The inhibition was < 15%.

And the inhibition [13]?
Its inhibition is < 15%.

What about the inhibition (Prothrombin (Bos taurus)) of the same compound?
The inhibition was < 15%.

Which results are given for O=C(Nc1ccc([N+](=O)[O-])cc1)C1CC(Br)=NO1 (configuration not stated)?
inhibition (Escherichia coli [1]): 28%; inhibition [2]: < 15%; inhibition (Escherichia coli [3]): < 15%; inhibition (Escherichia coli [4]): < 15%; inhibition (Escherichia coli [5]): < 15%; inhibition (Escherichia coli [6]): < 15%; inhibition (Escherichia coli [7]): 44%; inhibition (Escherichia coli [8]): < 15%; Activity [14]: < 0.1 L/mol/s; Activity (Escherichia coli [15]): < 0.1 L/mol/s; Activity (Escherichia coli [10]): < 0.1 L/mol/s; Activity (Escherichia coli [11]): < 0.1 L/mol/s; pEC50 (HeLa): 4.13; T1/2 [16]: > 200 h; inhibition [12]: < 15%; inhibition [13]: < 15%; inhibition (Prothrombin (Bos taurus)): < 15%

Which results are given for CCCCNC(=O)C1CC(Br)=NO1 (configuration not stated)?
inhibition (Escherichia coli [1]): < 15%; inhibition [2]: < 15%; inhibition (Escherichia coli [3]): < 15%; inhibition (Escherichia coli [4]): < 15%; inhibition (Escherichia coli [5]): < 15%; inhibition (Escherichia coli [6]): < 15%; inhibition (Escherichia coli [7]): 27%; inhibition (Escherichia coli [8]): < 15%; Activity [14]: < 0.1 L/mol/s; pEC50 (HeLa): < 4.00; T1/2 [16]: > 200 h; inhibition [12]: < 15%; inhibition [13]: < 15%; inhibition (Prothrombin (Bos taurus)): < 15%

Which inhibition (Escherichia coli [1]) does the source give for O=C(Nc1ccc(F)cc1)n1ccnc1 here?
The inhibition was < 15%.

And the inhibition [2]?
Its inhibition is < 15%.

And the inhibition (Escherichia coli [3])?
Its inhibition is 28%.

And the inhibition (Escherichia coli [4])?
The inhibition was < 15%.

And the inhibition (Escherichia coli [5])?
Its inhibition is < 15%.

And the inhibition (Escherichia coli [6])?
Its inhibition is < 15%.

What about the inhibition (Escherichia coli [7]) of the same compound?
The inhibition was < 15%.

What about the inhibition (Escherichia coli [8]) of the same compound?
The inhibition was < 15%.

And the Activity [14]?
The Activity was < 0.1 L/mol/s.

What about the Activity (Escherichia coli [15]) of the same compound?
Its Activity is < 0.1 L/mol/s.

And the inhibition [12]?
Its inhibition is < 15%.

And the inhibition [13]?
The inhibition was < 15%.

And the inhibition (Prothrombin (Bos taurus))?
The inhibition was < 15%.

Which results are given for C=CC(=O)Nc1ccccc1?
inhibition (Escherichia coli [1]): < 15%; inhibition [2]: < 15%; inhibition (Escherichia coli [3]): < 15%; inhibition (Escherichia coli [4]): < 15%; inhibition (Escherichia coli [5]): < 15%; inhibition (Escherichia coli [6]): < 15%; inhibition (Escherichia coli [7]): < 15%; inhibition (Escherichia coli [8]): < 15%; Activity [14]: < 0.1 L/mol/s; Activity (Escherichia coli [9]): inactive; Activity (Escherichia coli [10]): < 0.1 L/mol/s; Activity (Escherichia coli [11]): < 0.1 L/mol/s; pEC50 (HeLa): < 4.00; Activity [17]: < 5%; inhibition [12]: < 15%; inhibition [13]: < 15%; inhibition (Prothrombin (Bos taurus)): < 15%

With O=C(Nc1ccccc1)n1ccnc1 [IMIDAZOLE-1-CARBOXYLIC ACID PHENYLAMIDE] as the compound, how does the inhibition (Escherichia coli [1]) read?
The inhibition was < 15%.

And the inhibition [2]?
The inhibition was < 15%.

And the inhibition (Escherichia coli [3])?
Its inhibition is < 15%.

And the inhibition (Escherichia coli [4])?
Its inhibition is < 15%.

What about the inhibition (Escherichia coli [5]) of the same compound?
The inhibition was < 15%.

What about the inhibition (Escherichia coli [6]) of the same compound?
Its inhibition is < 15%.

What about the inhibition (Escherichia coli [7]) of the same compound?
Its inhibition is < 15%.

What about the inhibition (Escherichia coli [8]) of the same compound?
The inhibition was < 15%.

What about the Activity [14] of the same compound?
Its Activity is < 0.1 L/mol/s.

And the Activity (Escherichia coli [9])?
Its Activity is “inactive”.

And the Activity (Escherichia coli [10])?
The Activity was < 0.1 L/mol/s.

And the Activity (Escherichia coli [11])?
The Activity was < 0.1 L/mol/s.

And the pEC50 (HeLa)?
The pEC50 was < 4.00.

And the inhibition [12]?
The inhibition was < 15%.

And the inhibition [13]?
Its inhibition is < 15%.

And the inhibition (Prothrombin (Bos taurus))?
The inhibition was < 15%.
